Data set [1] in a line: Cytotoxicity against HEK293T cells at 50 ug/ml after 72 hrs by MTT assay. To be noted: human, read-out: INH. The data set is classed as cell-based, HEK-293T. (In general: Tetrazolium assays rely on reduction of a dye to a coloured formazan, in cell work by metabolically active cells.)
The test system of data set [2] is HEK-293T. Description: Cytotoxicity against HEK293T cells after 72 hrs by MTT assay. Particulars: Homo sapiens. It counts as cell-based. In short, it runs like this: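 Human embryonic kidney 293T cells were exposed to compound for 72 h. Viability was read by cellular conversion of MTT to formazan, and percentage growth of cells was reported.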
The subject of data set [3] is Mycobacterium tuberculosis. The experiment in a line: Antimycobacterial activity against Mycobacterium tuberculosis H37Rv ATCC 27294 assessed as parasite growth inhibition after 28 days by agar dilution method. The data set is classed as functional. Particulars: H37Rv ATCC 27294, 672 h. In short, it runs like this: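 Inoculum from fresh Middlebrook 7H11 agar slants with OADC supplement, adjusted to 1 mg/mL wet weight in 0.05% Tween 80 saline and diluted to about 10^7 cfu/mL. Suspension was spotted onto 7H11 agar tubes containing 10-fold serial drug dilutions and incubated at 37 °C. Read at 28 days. MIC was the lowest concentration completely inhibiting growth, run in triplicate at pH 7.40.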
Background: In agar dilution the substance is mixed into plates at graded concentrations.

Data set [4] is described as follows: Selectivity index, ratio of IC50 for HEK293T cells to MIC for Mycobacterium tuberculosis H37Rv ATCC 27294. The data set is classed as toxicity, cell-based, HEK-293T. Particulars: human, read-out: Selectivity Index. In short, it runs like this: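 SI was taken as the approximated IC50 in HEK293T cells (72 h MTT) relative to MIC against H37Rv (agar dilution, 28 days). SI above 10 was counted as nontoxic.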

Molecules are shown by their SMILES. In brackets after ≈: the same amount, converted by molar mass.

As a reminder, the IC50 is the point on the concentration scale where inhibition reaches its midpoint. Read a high IC50 as weaker potency. One may read the MIC as the lowest concentration that inhibits growth of the organism.

Regarding `Brc1ccc(Cn2cc(-c3ccc4oc5ccccc5c4c3)nn2)cc1`, the cytotoxicity at 72 h, 50 ug/ml in data set [1] amounted to 27.8%. Further, in data set [2], the IC50 was > 50 µg/mL. Besides, the MIC in data set [3] was 0.78 µg/mL (≈ 1.93 µM). Besides, in data set [4], the selectivity ratio is > 25.

With `COc1cccc(Cn2cc(-c3ccc4oc5ccccc5c4c3)nn2)c1`, the cytotoxicity at 72 h, 50 ug/ml in data set [1] worked out at 62.1%. Moreover, in data set [2], the IC50 was < 50 µg/mL. In addition, the MIC in data set [3] came out at 0.78 µg/mL (≈ 2.19 µM). The selectivity ratio in data set [4] turned out to be 25.

Regarding `CCOC(=O)Cn1cc(-c2ccc3oc4ccccc4c3c2)nn1`, the cytotoxicity at 72 h, 50 ug/ml in data set [1] is 38.8%. The IC50 in data set [2] was > 50 µg/mL. For the same compound, the MIC in data set [3] was determined as 1.56 µg/mL (≈ 4.85 µM). Besides, the selectivity ratio in data set [4] is > 25.

Take `O=[N+]([O-])c1ccc(Cn2cc(-c3ccc4oc5ccccc5c4c3)nn2)cc1`: in data set [1], the cytotoxicity at 72 h, 50 ug/ml is 46.3%. The IC50 in data set [2] was 50 µg/mL (≈ 135 µM). The MIC in data set [3] worked out at 50 µg/mL (≈ 135 µM). The selectivity ratio in data set [4] is 1.

Turning to `CC(c1ccc2sc3ccccc3c2c1)n1cc(-c2ccc3oc4ccccc4c3c2)nn1` (centres undefined), the cytotoxicity at 72 h, 50 ug/ml in data set [1] came out at 61.1%. Moreover, in data set [2], the IC50 was < 50 µg/mL. Moreover, the MIC in data set [3] came to 25 µg/mL (≈ 56.1 µM). Also, in data set [4], the selectivity ratio stood at 1.

On to `NNC(=O)c1ccncc1` [ISONIAZID], for which the MIC in data set [3] is 0.1 µg/mL (≈ 0.729 µM).

For `COC(=O)c1ccc(Cn2cc(-c3ccc4oc5ccccc5c4c3)nn2)cc1`, in data set [1], the cytotoxicity at 72 h, 50 ug/ml was 58.1%. Further, in data set [2], the half-maximal inhibitory concentration (IC50) is < 50 µg/mL. The MIC in data set [3] turned out to be 25 µg/mL (≈ 65.2 µM). The selectivity ratio in data set [4] amounted to 1.

As for `Brc1cccc(Cn2cc(-c3ccc4oc5ccccc5c4c3)nn2)c1`, in data set [1], the cytotoxicity at 72 h, 50 ug/ml came to 12%. Besides, in data set [2], the IC50 is > 50 µg/mL. The MIC in data set [3] came out at 6.25 µg/mL (≈ 15.5 µM). Also, the selectivity ratio in data set [4] is > 10.

On to `OCCCCn1cc(-c2ccc3oc4ccccc4c3c2)nn1`, for which, in data set [1], the cytotoxicity at 72 h, 50 ug/ml is 21.9%. Besides, the IC50 in data set [2] is > 50 µg/mL. The MIC in data set [3] was 50 µg/mL (≈ 163 µM). Moreover, the selectivity ratio in data set [4] turned out to be 1.

`CO[C@H]1/C=C/O[C@@]2(C)Oc3c(C)c(O)c4c(O)c(c(/C=N/N5CCN(C)CC5)c(O)c4c3C2=O)NC(=O)/C(C)=C\C=C\[C@H](C)[C@H](O)[C@@H](C)[C@@H](O)[C@@H](C)[C@H](OC(C)=O)[C@@H]1C` [RIFAMPIN]: the MIC in data set [3] was 0.2 µg/mL (≈ 0.243 µM).

Consider `CC(c1ccc2oc3ccccc3c2c1)n1cc(-c2ccc3oc4ccccc4c3c2)nn1` (centres undefined), for which the cytotoxicity at 72 h, 50 ug/ml in data set [1] worked out at 52.6%. For the same compound, the IC50 in data set [2] was 50 µg/mL (≈ 116 µM). In addition, the MIC in data set [3] is 50 µg/mL (≈ 116 µM). The selectivity ratio in data set [4] worked out at 1.

`c1ccc(Cn2cc(-c3ccc4oc5ccccc5c4c3)nn2)cc1`: in data set [1], the cytotoxicity at 72 h, 50 ug/ml is 36.1%. In addition, the IC50 in data set [2] is > 50 µg/mL. Also, the MIC in data set [3] stood at 50 µg/mL (≈ 154 µM). Besides, the selectivity ratio in data set [4] turned out to be 1.

With `CC[C@@H](CO)NCCN[C@@H](CC)CO` [ETHAMBUTOL], in data set [3], the MIC is 3.13 µg/mL (≈ 15.3 µM).

As for `COc1ccc(C(C)n2cc(-c3ccc4oc5ccccc5c4c3)nn2)cc1` (centres undefined), the cytotoxicity at 72 h, 50 ug/ml in data set [1] came out at 18.9%. For the same compound, the 50% inhibitory concentration (IC50) in data set [2] was > 50 µg/mL. Moreover, the MIC in data set [3] was 3.12 µg/mL (≈ 8.45 µM). For the same compound, the selectivity ratio in data set [4] is > 16.

As for `CC(c1ccc([N+](=O)[O-])cc1)n1cc(-c2ccc3oc4ccccc4c3c2)nn1` (centres undefined), the cytotoxicity at 72 h, 50 ug/ml in data set [1] came to 38.9%. In addition, the half-inhibitory concentration (IC50) in data set [2] was > 50 µg/mL. Also, the minimal inhibitory concentration (MIC) in data set [3] was 25 µg/mL (≈ 65 µM). The selectivity ratio in data set [4] turned out to be 2.

For the compound `COc1ccc(Cn2cc(-c3ccc4oc5ccccc5c4c3)nn2)cc1`, the cytotoxicity at 72 h, 50 ug/ml in data set [1] was determined as 52.7%. This compound also yielded an IC50 in data set [2] of 50 µg/mL (≈ 141 µM). For the same compound, the MIC in data set [3] is 3.12 µg/mL (≈ 8.78 µM). Moreover, in data set [4], the selectivity ratio turned out to be 16.

As to `Cc1ccc(C(C)n2cc(-c3ccc4oc5ccccc5c4c3)nn2)cc1` (centres undefined), the cytotoxicity at 72 h, 50 ug/ml in data set [1] is 43.1%. The IC50 in data set [2] worked out at 50 µg/mL (≈ 141 µM). Besides, the MIC in data set [3] is 3.12 µg/mL (≈ 8.83 µM). The selectivity ratio in data set [4] was 16.

(Values after ChEMBL document CHEMBL3098051, “Rational design and synthesis of novel dibenzo[b,d]furan-1,2,3-triazole conjugates as potent inhibitors of Mycobacterium tuberculosis” (Eur J Med Chem, 2014).)
